Test system: HEp-2 RSV Long CPE inhibition, luminescence viability
Test: antiviral activity against respiratory syncytial virus – cell-based, synthesized compounds, set 13, dose response (AID 588455)
Outline: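 test system = HEp-2 human cells infected with RSV strain Long | doses = 8-point twofold series, 50 to 0.39 µM, 0.5% DMSO final | schedule = 6 d infection at 37 °C | measured by = luminescence-based measurement of viral cytopathic effect | read-out basis = percent CPE inhibition versus cell-only and virus-only wells, plus four-parameter IC50 | benchmarks = cells-only and virus-infected control wells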

| Structure (SMILES) | IC50 [nM] |
| --- | --- |
| COCCCNC(=O)c1ccc(Cn2c(=O)c3ccccc3n(Cc3ccc([N+](=O)[O-])cc3)c2=O)cc1 | 480 |
| COCCCNC(=O)c1ccc(Cn2c(=O)c3ccccc3n(Cc3ccc(Br)cc3)c2=O)cc1 | 480 |
| COCCCNC(=O)c1ccc(Cn2c(=O)c3ccccc3n(Cc3ccc(Cl)cc3)c2=O)cc1 | 970 |

Source: PubChem BioAssay AID588455 (Southern Research Specialized Biocontainment Screening …, 2011)
